Measured values reported in ChEMBL document CHEMBL1949496, “Synthesis of [¹⁸F]-labeled (2-(2-fluoroethoxy)ethyl)triphenylphosphonium cation as a potential agent for myocardial imaging using positron emission tomography” (Bioorg Med Chem Lett, 2012).

Experiments:
Pancreas [1] = assay: Biodistribution in BALB/c mouse pancreas at 7.4 MBq, iv after 10 mins by gamma counting; assay type: ADME, organism-based; settings: in vivo
Method in brief: (§1)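 Tracer given intravenously to BALB/c mice; animals sampled at 10, 30, 60 and 120 min after injection. Organ radioactivity expressed as percentage of injected dose per gram of tissue (% ID/g), n = 12.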

Kidney [2] = assay: Biodistribution in BALB/c mouse kidney at 7.4 MBq, iv after 30 mins by gamma counting; assay type: ADME, organism-based; settings: in vivo, 0.5 h; method in brief: as §1
Kidney [3] = assay: Biodistribution in BALB/c mouse kidney at 7.4 MBq, iv after 60 mins by gamma counting; assay type: ADME, organism-based; settings: in vivo, 1 h; method in brief: as §1
Kidney [4] = assay: Biodistribution in BALB/c mouse kidney at 7.4 MBq, iv after 120 mins by gamma counting; assay type: ADME, organism-based; settings: in vivo, 2 h; method in brief: as §1
Pancreas [5] = assay: Biodistribution in BALB/c mouse pancreas at 7.4 MBq, iv after 30 mins by gamma counting; assay type: ADME, organism-based; settings: in vivo, 0.5 h; method in brief: as §1
Pancreas [6] = assay: Biodistribution in BALB/c mouse pancreas at 7.4 MBq, iv after 60 mins by gamma counting; assay type: ADME, organism-based; settings: in vivo, 1 h; method in brief: as §1
Pancreas [7] = assay: Biodistribution in BALB/c mouse pancreas at 7.4 MBq, iv after 120 mins by gamma counting; assay type: ADME, organism-based; settings: in vivo, 2 h; method in brief: as §1
Muscle tissue [8] = assay: Biodistribution in BALB/c mouse normal muscle at 7.4 MBq, iv after 10 mins by gamma counting; assay type: ADME, organism-based; settings: in vivo; method in brief: as §1
Muscle tissue [9] = assay: Biodistribution in BALB/c mouse normal muscle at 7.4 MBq, iv after 30 mins by gamma counting; assay type: ADME, organism-based; settings: in vivo, 0.5 h; method in brief: as §1
Muscle tissue [10] = assay: Biodistribution in BALB/c mouse normal muscle at 7.4 MBq, iv after 60 mins by gamma counting; assay type: ADME, organism-based; settings: in vivo, 1 h; method in brief: as §1
Muscle tissue [11] = assay: Biodistribution in BALB/c mouse normal muscle at 7.4 MBq, iv after 120 mins by gamma counting; assay type: ADME, organism-based; settings: in vivo, 2 h; method in brief: as §1
Bone [12] = assay: Biodistribution in BALB/c mouse bone at 7.4 MBq, iv after 10 mins by gamma counting; assay type: ADME, organism-based, Bone element; settings: in vivo; method in brief: as §1
Bone [13] = assay: Biodistribution in BALB/c mouse bone at 7.4 MBq, iv after 30 mins by gamma counting; assay type: ADME, organism-based, Bone element; settings: in vivo, 0.5 h; method in brief: as §1
Bone [14] = assay: Biodistribution in BALB/c mouse bone at 7.4 MBq, iv after 60 mins by gamma counting; assay type: ADME, organism-based, Bone element; settings: in vivo, 1 h; method in brief: as §1
Bone [15] = assay: Biodistribution in BALB/c mouse bone at 7.4 MBq, iv after 120 mins by gamma counting; assay type: ADME, organism-based, Bone element; settings: in vivo, 2 h; method in brief: as §1
Nucleic Acid [16] = assay: Ratio of drug level in BALB/c mouse heart to blood at 7.4 MBq, iv after 10 mins by gamma counter; assay type: ADME, organism-based; settings: other tissue
Method in brief: (§2)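 Normal BALB/c mice were given the 18F tracer by i.v. injection. Tissues were sampled at 10, 30, 60 and 120 min. Activity is expressed as % injected dose per gram of tissue (n = 12), and organ ratios were taken from these values.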

Nucleic Acid [17] = assay: Ratio of drug level in BALB/c mouse heart to liver at 7.4 MBq, iv after 10 mins by gamma counter; assay type: ADME, organism-based; settings: in vivo; method in brief: as §2
Nucleic Acid [18] = assay: Ratio of drug level in BALB/c mouse heart to liver at 7.4 MBq, iv after 30 mins by gamma counter; assay type: ADME, organism-based; settings: in vivo, 0.5 h; method in brief: as §2
Nucleic Acid [19] = assay: Ratio of drug level in BALB/c mouse heart to liver at 7.4 MBq, iv after 60 mins by gamma counter; assay type: ADME, organism-based; settings: in vivo, 1 h; method in brief: as §2
Nucleic Acid [20] = assay: Ratio of drug level in BALB/c mouse heart to liver at 7.4 MBq, iv after 120 mins by gamma counter; assay type: ADME, organism-based; settings: in vivo, 2 h; method in brief: as §2
Nucleic Acid [21] = assay: Ratio of drug level in BALB/c mouse heart to lung at 7.4 MBq, iv after 10 mins by gamma counter; assay type: ADME, organism-based; settings: in vivo; method in brief: as §2
Nucleic Acid [22] = assay: Ratio of drug level in BALB/c mouse heart to lung at 7.4 MBq, iv after 30 mins by gamma counter; assay type: ADME, organism-based; settings: in vivo, 0.5 h; method in brief: as §2
Nucleic Acid [23] = assay: Ratio of drug level in BALB/c mouse heart to lung at 7.4 MBq, iv after 60 mins by gamma counter; assay type: ADME, organism-based; settings: in vivo, 1 h; method in brief: as §2
Nucleic Acid [24] = assay: Ratio of drug level in BALB/c mouse heart to lung at 7.4 MBq, iv after 120 mins by gamma counter; assay type: ADME, organism-based; settings: in vivo, 2 h; method in brief: as §2
Heart [25] = assay: Drug uptake in Sprague-Dawley rat heart at 37 MBq, iv after 0.5 hrs by micro PET analysis; assay type: ADME, organism-based; settings: in vivo
Method in brief: (§3)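 Rats received the tracer intravenously and were imaged by micro-PET in coronal view at 0.5 h and 1.0 h after injection.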

Heart [26] = assay: Drug uptake in Sprague-Dawley rat heart at 37 MBq, iv after 1 hr by micro PET analysis; assay type: ADME, organism-based; settings: in vivo; method in brief: as §3
[27] = Drug uptake in Sprague-Dawley rat myocardium at 37 MBq, iv up to 1 hr by micro PET analysis; assay type: ADME, organism-based; settings: in vivo; method in brief: as §3
Nucleic Acid [28] = assay: Ratio of drug level in BALB/c mouse heart to blood at 7.4 MBq, iv after 120 mins by gamma counter; assay type: ADME, organism-based; settings: other tissue, 2 h; method in brief: as §2
[29] = Metabolic stability in human serum assessed as compound remaining at 0.37 MBq after 4 hrs by TLC analysis; assay type: ADME, cell-free; settings: read-out: Stability
Method in brief: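 Analysed on ITLC-sg strips developed in methylene chloride:methanol (9:2 v/v), and the strips were scanned on an automatic TLC scanner.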

[30] = Octanol-NaCl aqueous solution partition coefficient, log P of the compound after 20 mins by gamma counting; assay type: physicochemical
Heart [31] = assay: Biodistribution in BALB/c mouse heart at 7.4 MBq, iv after 30 mins by gamma counting; assay type: ADME, organism-based; settings: in vivo, 0.5 h; method in brief: as §1

Which results are given for `[18F]CCOCC[P+](c1ccccc1)(c1ccccc1)c1ccccc1`?
Drug uptake (Pancreas [1]): 8.8 % ID/g; Drug uptake (Kidney [2]): 23.67 % ID/g; Drug uptake (Kidney [3]): 16.86 % ID/g; Drug uptake (Kidney [4]): 9.28 % ID/g; Drug uptake (Pancreas [5]): 5.96 % ID/g; Drug uptake (Pancreas [6]): 7.35 % ID/g; Drug uptake (Pancreas [7]): 5.44 % ID/g; Drug uptake (Muscle tissue [8]): 6.46 % ID/g; Drug uptake (Muscle tissue [9]): 5.27 % ID/g; Drug uptake (Muscle tissue [10]): 4.42 % ID/g; Drug uptake (Muscle tissue [11]): 3.2 % ID/g; Drug uptake (Bone [12]): 3.37 % ID/g; Drug uptake (Bone [13]): 2.35 % ID/g; Drug uptake (Bone [14]): 2.44 % ID/g; Drug uptake (Bone [15]): 2.28 % ID/g; Ratio (Nucleic Acid [16]): > 55; Ratio (Nucleic Acid [17]): 11.08; Ratio (Nucleic Acid [18]): 8.05; Ratio (Nucleic Acid [19]): 9.87; Ratio (Nucleic Acid [20]): 19.16; Ratio (Nucleic Acid [21]): 4.58; Ratio (Nucleic Acid [22]): 3.71; Ratio (Nucleic Acid [23]): 5.05; Ratio (Nucleic Acid [24]): 4.36; Drug uptake (Heart [25]): Active; Drug uptake (Heart [26]): Active; Drug uptake [27]: Active; Ratio (Nucleic Acid [28]): > 102; remaining at 4 h, 0.37 MBq [29]: > 95%; logP at 20 min [30]: 0.89; Drug uptake (Heart [31]): 19.33 % ID/g
